These results are taken from PubChem BioAssay AID2363 (The Scripps Research Institute Molecular Screening Center, 2010).

The assay deals with Protein phosphatase methylesterase 1 (Homo sapiens) (UniProt Q9Y570). Description: cellular PME-1 inhibition of PP2A demethylation, late-stage follow-up, orthogonal assay for PME-1 inhibitor project, HeLa cells, demethylated PP2A western blot (AID 2363). Conditions: demethylated PP2A western blot chemiluminescence, stronger effect = higher value. The essentials:
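Test system: Cultured HeLa cells | Reagent: Cellular PP2A as the PME-1 demethylation substrate | Dosing: 5 and 20 µM compound | Schedule: Cell treatment at 37 °C | Measured by: SDS-PAGE immunoblot with HRP antibody against demethylated PP2A C-terminus, chemiluminescence | Measure: % inhibition of PP2A demethylation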
In general terms: A western blot detects proteins with antibodies after separation by electrophoresis.

Setting [1] is: PP2A demethylation inhibition, at 20 µM.

Sequence of Protein phosphatase methylesterase 1 (Homo sapiens) (Q9Y570 whole entry, looked up): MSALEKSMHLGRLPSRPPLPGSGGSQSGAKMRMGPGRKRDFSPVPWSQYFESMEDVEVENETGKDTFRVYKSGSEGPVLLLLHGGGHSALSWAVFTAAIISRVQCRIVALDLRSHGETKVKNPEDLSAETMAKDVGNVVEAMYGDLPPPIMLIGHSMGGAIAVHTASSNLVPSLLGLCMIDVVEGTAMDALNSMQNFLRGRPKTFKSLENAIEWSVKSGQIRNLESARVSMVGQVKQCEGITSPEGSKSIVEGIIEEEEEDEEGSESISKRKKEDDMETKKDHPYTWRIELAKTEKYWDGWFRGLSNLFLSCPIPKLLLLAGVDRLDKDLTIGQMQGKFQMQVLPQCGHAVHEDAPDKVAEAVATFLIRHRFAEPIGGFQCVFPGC

The term inhibition denotes the share of the control response that was lost under treatment. With `N#C/C(=C\c1cccn1S(=O)(=O)c1cccc(C#N)c1)S(=O)(=O)c1ccc(F)cc1`, the inhibition is 95% under setting [1] and 60% (at 5 µM).
On the same counts, the results for `N#C/C(=C\c1cccn1S(=O)(=O)c1cccc([N+](=O)[O-])c1)S(=O)(=O)c1ccc(F)cc1` are 98% and 65%.
